Assay results: ChEMBL document CHEMBL1154956, “Stereospecific synthesis of oximes and oxime ethers of 3-azabicycles: A SAR study towards antimicrobial agents” (2010)
Converted amounts (≈) assume the structure as drawn.

Key:
Type in all cases: functional
[1] = system: Cryptococcus neoformans; test: Antifungal activity against Cryptococcus neoformans by NCCLS broth microdilution method
How it was run: (§1)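 MIC90 was taken as the lowest concentration that inhibited 90% of pathogen growth after incubation, reported in μg/mL. Broth dilution followed the NCCLS reference standards: M27-A for yeasts and the proposed standard for conidium-forming filamentous fungi. Fluconazole was the reference drug.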

[2] = system: Aspergillus niger; test: Antifungal activity against Aspergillus niger by NCCLS broth microdilution method; how it was run: as §1
[3] = system: Klebsiella pneumoniae; test: Antibacterial activity against Klebsiella pneumoniae by NCCLS broth microdilution method
[4] = system: Bacillus subtilis; test: Antibacterial activity against Bacillus subtilis by NCCLS broth microdilution method
[5] = system: Candida albicans; test: Antifungal activity against Candida albicans by NCCLS broth microdilution method; how it was run: as §1
[6] = system: Pseudomonas aeruginosa; test: Antibacterial activity against Pseudomonas aeruginosa by NCCLS broth microdilution method
[7] = system: Staphylococcus aureus; test: Antibacterial activity against Staphylococcus aureus by NCCLS broth microdilution method
[8] = system: Candida parapsilosis; test: Antifungal activity against Candida parapsilosis by NCCLS broth microdilution method; how it was run: as §1
[9] = Cryptococcus neoformans, read-out: MIC90
[10] = Aspergillus niger, read-out: MIC90
[11] = Klebsiella pneumoniae, read-out: MIC90
[12] = Bacillus subtilis, read-out: MIC90
[13] = Candida albicans, read-out: MIC90
[14] = Pseudomonas aeruginosa, read-out: MIC90
[15] = Staphylococcus aureus, read-out: MIC90
[16] = Lodderomyces parapsilosis, read-out: MIC90

Compound | MIC90 [1, 9] | MIC90 [2, 10] | MIC90 [3, 11] | MIC90 [4, 12] | MIC90 [5, 13] | MIC90 [6, 14] | MIC90 [7, 15] | MIC90 [8, 16] | MIC90 [1] | MIC90 [2] | MIC90 [3] | MIC90 [4] | MIC90 [5] | MIC90 [6] | MIC90 [7] | MIC90 [8]
CC12CCCC(/C1=N\O)C(c1ccccc1Br)NC2c1ccccc1Br (configuration not stated) | > 128 µg/mL | 128 µg/mL (≈ 268 µM) | 128 µg/mL (≈ 268 µM) | 128 µg/mL (≈ 268 µM) | 64 µg/mL (≈ 134 µM) | > 128 µg/mL | 64 µg/mL (≈ 134 µM) | 64 µg/mL (≈ 134 µM) | – | – | – | – | – | – | – | –
CO/N=C1\C2CCCC1(C)C(c1ccccc1)NC2c1ccccc1 (configuration not stated) | > 128 µg/mL | > 128 µg/mL | 128 µg/mL (≈ 383 µM) | > 128 µg/mL | 128 µg/mL (≈ 383 µM) | > 128 µg/mL | 64 µg/mL (≈ 191 µM) | > 128 µg/mL | – | – | – | – | – | – | – | –
CON=C1C2CC(C)CC1C(c1ccccc1F)NC2c1ccccc1F (stereo in doubt; 55b) | – | – | – | – | – | – | – | – | 4 µg/mL (≈ 10.8 µM) | 2 µg/mL (≈ 5.4 µM) | 16 µg/mL (≈ 43.2 µM) | 8 µg/mL (≈ 21.6 µM) | 2 µg/mL (≈ 5.4 µM) | 32 µg/mL (≈ 86.4 µM) | 16 µg/mL (≈ 43.2 µM) | 2 µg/mL (≈ 5.4 µM)
CO/N=C1\C2CCCC1(C)C(c1ccccc1Cl)NC2c1ccccc1Cl (configuration not stated) | 4 µg/mL (≈ 9.92 µM) | 16 µg/mL (≈ 39.7 µM) | 8 µg/mL (≈ 19.8 µM) | 32 µg/mL (≈ 79.3 µM) | 32 µg/mL (≈ 79.3 µM) | 8 µg/mL (≈ 19.8 µM) | 4 µg/mL (≈ 9.92 µM) | 4 µg/mL (≈ 9.92 µM) | – | – | – | – | – | – | – | –
CON=C1C2CC(C)CC1C(c1cccc(F)c1)NC2c1cccc(F)c1 (stereo in doubt; 56a) | 64 µg/mL (≈ 173 µM) | – | 64 µg/mL (≈ 173 µM) | 16 µg/mL (≈ 43.2 µM) | – | 64 µg/mL (≈ 173 µM) | 16 µg/mL (≈ 43.2 µM) | 32 µg/mL (≈ 86.4 µM) | – | 64 µg/mL (≈ 173 µM) | – | – | 32 µg/mL (≈ 86.4 µM) | – | – | –
CO/N=C1\C2CCCC1(C)C(c1cccc(OC)c1)NC2c1cccc(OC)c1 (configuration not stated) | 128 µg/mL (≈ 324 µM) | > 128 µg/mL | 128 µg/mL (≈ 324 µM) | 64 µg/mL (≈ 162 µM) | > 128 µg/mL | > 128 µg/mL | 32 µg/mL (≈ 81.1 µM) | 64 µg/mL (≈ 162 µM) | – | – | – | – | – | – | – | –
CO/N=C1\C2CCCC1(C)C(c1ccccc1OC)NC2c1ccccc1OC (configuration not stated) | 128 µg/mL (≈ 324 µM) | 128 µg/mL (≈ 324 µM) | 32 µg/mL (≈ 81.1 µM) | 32 µg/mL (≈ 81.1 µM) | 64 µg/mL (≈ 162 µM) | 64 µg/mL (≈ 162 µM) | 32 µg/mL (≈ 81.1 µM) | 64 µg/mL (≈ 162 µM) | – | – | – | – | – | – | – | –
CO/N=C1\C2CCCC1(C)C(c1ccc(Br)cc1)NC2c1ccc(Br)cc1 (configuration not stated) | 64 µg/mL (≈ 130 µM) | 32 µg/mL (≈ 65 µM) | 32 µg/mL (≈ 65 µM) | 64 µg/mL (≈ 130 µM) | 64 µg/mL (≈ 130 µM) | > 128 µg/mL | 32 µg/mL (≈ 65 µM) | 128 µg/mL (≈ 260 µM) | – | – | – | – | – | – | – | –
CO/N=C1\C2CCCC1(C)C(c1ccc(F)cc1)NC2c1ccc(F)cc1 (configuration not stated) | 16 µg/mL (≈ 43.2 µM) | 32 µg/mL (≈ 86.4 µM) | 16 µg/mL (≈ 43.2 µM) | 32 µg/mL (≈ 86.4 µM) | 8 µg/mL (≈ 21.6 µM) | 16 µg/mL (≈ 43.2 µM) | 8 µg/mL (≈ 21.6 µM) | 8 µg/mL (≈ 21.6 µM) | – | – | – | – | – | – | – | –
CO/N=C1\C2CCCC1(C)C(c1ccccc1C)NC2c1ccccc1C (configuration not stated) | 128 µg/mL (≈ 353 µM) | 64 µg/mL (≈ 177 µM) | 128 µg/mL (≈ 353 µM) | 32 µg/mL (≈ 88.3 µM) | 64 µg/mL (≈ 177 µM) | 128 µg/mL (≈ 353 µM) | 32 µg/mL (≈ 88.3 µM) | 128 µg/mL (≈ 353 µM) | – | – | – | – | – | – | – | –
CON=C1C2CC(C)CC1C(c1cccc(Cl)c1)NC2c1cccc(Cl)c1 (configuration not stated) | 32 µg/mL (≈ 79.3 µM) | 32 µg/mL (≈ 79.3 µM) | 32 µg/mL (≈ 79.3 µM) | 64 µg/mL (≈ 159 µM) | 16 µg/mL (≈ 39.7 µM) | 128 µg/mL (≈ 317 µM) | 32 µg/mL (≈ 79.3 µM) | 8 µg/mL (≈ 19.8 µM) | – | – | – | – | – | – | – | –
CC12CCCC(/C1=N\O)C(c1cccc(Cl)c1)NC2c1cccc(Cl)c1 (configuration not stated) | 128 µg/mL (≈ 329 µM) | > 128 µg/mL | 64 µg/mL (≈ 164 µM) | > 128 µg/mL | 64 µg/mL (≈ 164 µM) | > 128 µg/mL | 64 µg/mL (≈ 164 µM) | 64 µg/mL (≈ 164 µM) | – | – | – | – | – | – | – | –
CON=C1C2CC(C)CC1C(c1cccc(F)c1)NC2c1cccc(F)c1 (stereo in doubt; 56b) | – | – | – | – | – | – | – | – | 32 µg/mL (≈ 86.4 µM) | 16 µg/mL (≈ 43.2 µM) | 64 µg/mL (≈ 173 µM) | 32 µg/mL (≈ 86.4 µM) | 8 µg/mL (≈ 21.6 µM) | 64 µg/mL (≈ 173 µM) | 32 µg/mL (≈ 86.4 µM) | 16 µg/mL (≈ 43.2 µM)
CC1CC2C(=NO)C(C1)C(c1ccc(F)cc1)NC2c1ccc(F)cc1 (configuration not stated) | 32 µg/mL (≈ 89.8 µM) | 64 µg/mL (≈ 180 µM) | 32 µg/mL (≈ 89.8 µM) | 64 µg/mL (≈ 180 µM) | 32 µg/mL (≈ 89.8 µM) | 64 µg/mL (≈ 180 µM) | 8 µg/mL (≈ 22.4 µM) | 64 µg/mL (≈ 180 µM) | – | – | – | – | – | – | – | –
